ChEMBL document CHEMBL1121779, “Thiophene systems. 5. Thieno[3,4-b][1,5]benzoxazepines, thieno[3,4-b][1,5]benzothiazepines, and thieno[3,4-b][1,4]benzodiazepines as potential central nervous system agents” (1981)
Calls of active or inactive are those of the source. No cut-off for these calls is given here.

Assays:
[1] = tested on: Mus musculus; assay: Compound was tested for the neuroleptic activity as measured by it's antagonism of d-amphetamine induced lethality in grouped mice(GAL) when administered perorally; 0.09-0.24; type: functional; conditions: po
[2] = tested on: Mus musculus; assay: Inhibition of tetrabenazine induced depression in mice was following p.o. administration; Inactive.; type: functional, organism-based
[3] = tested on: Rattus norvegicus; assay: Reduction in motor activity in rats following p.o. administration.; type: functional
In short: (§1)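 Rats in groups of five given graded oral doses. Locomotor activity counted per rat over 5 min at the time of peak effect, which was set earlier with a selected dose. MDD50 is the dose giving 50% reduction versus controls, taken from linear regression.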

[4] = tested on: Mus musculus; assay: Compound was tested for the neuroleptic activity as measured by it's antagonism of d-amphetamine induced lethality in grouped mice(GAL) when administered perorally; 0.1-0.6; type: functional; conditions: po
[5] = tested on: Mus musculus; assay: Minimum effective dose causing antagonism of tetrabenazine induced depression in mice was determined when administered perorally; Inactive at 25 mg/kg; type: functional, organism-based; parameters: dose 25 mg/kg
[6] = tested on: Mus musculus; assay: Compound was tested for the neuroleptic activity as measured by it's antagonism of d-amphetamine induced lethality in grouped mice(GAL) when administered perorally; type: functional; conditions: po
[7] = tested on: Mus musculus; assay: Minimum effective dose causing antagonism of tetrabenazine induced depression in mice was determined when administered perorally; type: functional; conditions: po, read-out: MED
[8] = tested on: Mus musculus; assay: Compound was tested for the neuroleptic activity as measured by it's antagonism of d-amphetamine induced lethality in grouped mice(GAL) when administered perorally; Inactive; type: functional, organism-based
[9] = tested on: Mus musculus; assay: Compound was tested for the neuroleptic activity as measured by it's antagonism of d-amphetamine induced lethality in grouped mice(GAL) when administered perorally; 3.2-5.5; type: functional; conditions: po
[10] = tested on: Mus musculus; assay: Compound was tested for the neuroleptic activity as measured by it's antagonism of d-amphetamine induced lethality in grouped mice(GAL) when administered perorally; 2.4-5.6; type: functional; conditions: po
[11] = tested on: Mus musculus; assay: Minimum effective dose causing antagonism of tetrabenazine induced depression in mice was determined when administered perorally; Inactive; type: functional, organism-based
[12] = tested on: Mus musculus; assay: Compound was tested for the neuroleptic activity as measured by it's antagonism of d-amphetamine induced lethality in grouped mice(GAL) when administered perorally; 2.5-3.9; type: functional; conditions: po
[13] = tested on: Mus musculus; assay: Compound was tested for the neuroleptic activity as measured by it''s antagonism of d-amphetamine induced lethality in grouped mice(GAL) when administered perorally; Inactive at 20 mg/kg; type: functional, organism-based; parameters: dose 20 mg/kg
[14] = tested on: Mus musculus; assay: Compound was tested for the neuroleptic activity as measured by it's antagonism of d-amphetamine induced lethality in grouped mice(GAL) when administered perorally; Inactive at 20 mg/kg; type: functional, organism-based; parameters: dose 20 mg/kg
[15] = tested on: Mus musculus; assay: Compound was tested for the neuroleptic activity as measured by it's antagonism of d-amphetamine induced lethality in grouped mice(GAL) when administered perorally; 9-33; type: functional; conditions: po
[16] = tested on: Mus musculus; assay: Compound was tested for the neuroleptic activity as measured by it's antagonism of d-amphetamine induced lethality in grouped mice(GAL) when administered perorally; 1-15; type: functional; conditions: po
[17] = tested on: Mus musculus; assay: Compound was tested for the neuroleptic activity as measured by it's antagonism of d-amphetamine induced lethality in grouped mice(GAL) when administered perorally; 1.1-2.5; type: functional; conditions: po
[18] = tested on: Mus musculus; assay: Minimum effective dose causing antagonism of tetrabenazine induced depression in mice was determined when administered perorally; Inactive at 20 mg/kg; type: functional, organism-based; parameters: dose 20 mg/kg
[19] = tested on: Mus musculus; assay: Compound was tested for the neuroleptic activity as measured by it's antagonism of d-amphetamine induced lethality in grouped mice(GAL) when administered perorally; 1.4-3.1; type: functional; conditions: po
[20] = tested on: Mus musculus; assay: Compound was tested for the neuroleptic activity as measured by it's antagonism of d-amphetamine induced lethality in grouped mice(GAL) when administered perorally; 0.4-3.1; type: functional; conditions: po
[21] = tested on: Mus musculus; assay: Compound was tested for the neuroleptic activity as measured by it's antagonism of d-amphetamine induced lethality in grouped mice(GAL) when administered perorally; 1.1-1.9; type: functional; conditions: po
[22] = tested on: Mus musculus; assay: Compound was tested for the neuroleptic activity as measured by it's antagonism of d-amphetamine induced lethality in grouped mice(GAL) when administered perorally; 5.1-9; type: functional; conditions: po
[23] = tested on: Rattus norvegicus; assay: Dose causing 50% reduction of motor activity in rats was measured when administered perorally; Inactive at 50 mg/kg; type: functional, organism-based; parameters: dose 50 mg/kg; in short: as §1
[24] = tested on: Mus musculus; assay: Compound was tested for the neuroleptic activity as measured by it's antagonism of d-amphetamine induced lethality in grouped mice(GAL) when administered perorally; 1.6-3.8; type: functional; conditions: po

## CN1CCN(C2=Nc3ccccc3Oc3ccc(Cl)cc32)CC1 [LOXAPINE]
[1]
  ED50: 0.14 mg/kg
[2]
  MED: inactive
[3]
  MDD50: 0.6 mg/kg

## CN1CCN(C2=Nc3ccccc3Sc3cscc32)CC1
[4]
  ED50: 0.2 mg/kg
[5]
  MED: inactive
[3]
  MDD50: <10 mg/kg

## CN1CCN(C2=Nc3cscc3N(C)c3ccccc32)CC1
[6]
  ED50: 6.5 mg/kg
[7]
  minimal effective dose: 7.6 mg/kg
[3]
  MDD50: 51 mg/kg

## CN1CCN(C2=Nc3cc(Cl)ccc3Sc3cscc32)CC1
[8]
  ED50: inactive
[2]
  MED: inactive

## CN1CCN(C2=Nc3cc(Cl)ccc3Nc3ccccc32)CC1 [CLOZAPINE]
[9]
  ED50: 4.2 mg/kg
[2]
  MED: inactive
[3]
  MDD50: 21 mg/kg

## Cc1ccc2c(c1)N=C(N1CCN(C)CC1)c1cscc1O2
[10]
  ED50: 3.6 mg/kg
[11]
  MED: inactive
[3]
  MDD50: 5.96 mg/kg

## CN1CCN(C2=Nc3cc(Br)ccc3Oc3cscc32)CC1
[12]
  ED50: 3.1 mg/kg
[2]
  MED: inactive
[3]
  MDD50: 16.4 mg/kg

## OCCN1CCN(C2=Nc3cc(Br)ccc3Oc3cscc32)CC1
[6]
  ED50: < 2.5 mg/kg
[2]
  MED: inactive

## Cc1cccc2c1N=C(N1CCN(CCO)CC1)c1cscc1O2
[13]
  ED50: inactive

## CN1CCN(C2=Nc3ccccc3Sc3c2csc3Cl)CC1
[7]
  minimal effective dose: 1.6 mg/kg
[14]
  ED50: inactive

## CN1CCN(C2=Nc3cscc3Nc3ccc(F)cc32)CC1
[15]
  ED50: 17.5 mg/kg
[2]
  MED: inactive

## Cc1ccc2c(c1)Oc1cscc1C(N1CCN(C)CC1)=N2
[13]
  ED50: inactive
[11]
  MED: inactive

## CN1CCN(C2=Nc3cscc3N(C)c3ccc(F)cc32)CC1
[8]
  ED50: inactive
[7]
  minimal effective dose: 6.25 mg/kg

## CCN1CCN(C2=Nc3cc(C)ccc3Oc3cscc32)CC1
[16]
  ED50: 3.9 mg/kg
[11]
  MED: inactive
[3]
  MDD50: <50 mg/kg

## OCCN1CCN(C2=Nc3ccccc3Sc3cscc32)CC1
[6]
  ED50: 0.2 mg/kg
[2]
  MED: inactive
[3]
  MDD50: <10 mg/kg

## Cc1ccc2c(c1)Oc1cscc1C(N1CCN(CCO)CC1)=N2
[2]
  MED: inactive
[3]
  MDD50: 37 mg/kg

## COc1ccc2c(c1)N=C(N1CCN(C)CC1)c1cscc1O2
[8]
  ED50: inactive

## CN1CCN(C2=Nc3cscc3Nc3ccc(Cl)cc32)CC1
[6]
  ED50: ≤ 5 mg/kg
[2]
  MED: inactive

## COc1ccc2c(c1)Oc1cscc1C(N1CCN(C)CC1)=N2
[8]
  ED50: inactive
[2]
  MED: inactive

## COc1ccc2c(c1)N=C(N1CCN(CCO)CC1)c1cscc1O2
[8]
  ED50: inactive
[2]
  MED: inactive

## CN1CCN(C2=Nc3cc(Cl)ccc3Oc3cscc32)CC1
[17]
  ED50: 1.6 mg/kg
[2]
  MED: inactive
[3]
  MDD50: 9.6 mg/kg

## CN1CCN(C2=Nc3cscc3Nc3ccccc32)CC1
[6]
  ED50: 3.2 mg/kg
[18]
  MED: inactive
[3]
  MDD50: 15 mg/kg

## OCCN1CCN(C2=Nc3cc(Cl)ccc3Oc3cscc32)CC1
[19]
  ED50: 2 mg/kg
[2]
  MED: inactive
[3]
  MDD50: 19.2 mg/kg

## Cc1ccc2c(c1)N=C(N1CCN(CCO)CC1)c1cscc1O2
[13]
  ED50: inactive
[3]
  MDD50: 27.2 mg/kg

## OCCN1CCN(C2=Nc3ccccc3Oc3cscc32)CC1
[6]
  ED50: < 10 mg/kg
[2]
  MED: inactive
[3]
  MDD50: 5.4 mg/kg

## CN(C)CCCN1c2ccccc2CCc2ccccc21 [IMIPRAMINE]
[6]
  ED50: > 50 mg/kg
[7]
  minimal effective dose: 5 mg/kg
[3]
  MDD50: >20 mg/kg

## CN1CCN(C2=Nc3ccccc3Oc3cscc32)CC1
[6]
  ED50: 1.4 mg/kg
[5]
  MED: inactive
[3]
  MDD50: 1.3 mg/kg

## Cc1cccc2c1N=C(N1CCN(C)CC1)c1cscc1O2
[20]
  ED50: 1.2 mg/kg
[2]
  MED: inactive
[3]
  MDD50: >50 mg/kg

## CCN1CCN(C2=Nc3ccccc3Oc3cscc32)CC1
[21]
  ED50: 1.4 mg/kg
[2]
  MED: inactive
[3]
  MDD50: 1.66 mg/kg

## CN1CCN(C2=Nc3cscc3N(C)c3ccc(Cl)cc32)CC1
[13]
  ED50: inactive
[7]
  minimal effective dose: 1.56 mg/kg
[3]
  MDD50: 4.1 mg/kg

## CCN1CCN(C2=Nc3cc(Cl)ccc3Oc3cscc32)CC1
[22]
  ED50: 6.8 mg/kg
[2]
  MED: inactive
[3]
  MDD50: <50 mg/kg

## OCCN1CCN(C2=Nc3ccccc3Oc3c2csc3Cl)CC1
[6]
  ED50: < 10 mg/kg
[2]
  MED: inactive
[23]
  MDD50: inactive

## Cc1cc2c(cc1C)Sc1cscc1C(N1CCN(C)CC1)=N2
[8]
  ED50: inactive
[2]
  MED: inactive

## CN1CCN(C2=Nc3ccccc3Oc3c2csc3Cl)CC1
[24]
  ED50: 2.4 mg/kg
[7]
  minimal effective dose: 12.5 mg/kg
[3]
  MDD50: <50 mg/kg
